# Assay outcomes as filed in PubChem.
# tim10-1 inh: growth inhibitors of tim10-1 mutant yeast, primary screen, luminescence, uHTS. inhibition, % at 20 µM. S. cerevisiae tim10-1 ts strain growth, BacTiter-Glo, 24 h. 330,000 compounds, 2.2% hits;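 active = inhibition of at least 40%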;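 also: mutant grown at 25 °C; 0% = DMSO wells with yeast and 100% = wells holding no yeast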
# TIM10 inh: growth inhibitors of isogenic TIM10 control yeast, primary screen, counter-screen for tim10-1 yeast inhibitor project, luminescence, uHTS; S. cerevisiae TIM10 strain growth, BacTiter-Glo luminescence, 24 h; inhibition, % at 10 µM; 330,000 compounds, 1.4% hits; AID 463195, 2010;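 active = inhibition of 40% or more at the single tested concentration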;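 also: wild-type TIM10 isogenic control strain grown at permissive 25 °C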
# CHOP UPR activ: activators of apoptotic CHOP UPR arm, primary screen, cell-based, CHO-CHOP luciferase reporter, luminescence, uHTS; UPR activation; percent of tunicamycin response over DMSO baseline; activation, % at 10 µM; 330,000 compounds, 0.34% hits; AID 449763, 2010;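 active = at 10 µM dose, activation of 40% or more, normalized to positive control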;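 also: 100% = tunicamycin at 10 µg/mL and 0% = DMSO alone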
#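 Evaluation: % reporter activation, DMSO baseline versus tunicamycin full activation; System: CHO-CHOP luciferase reporter cell line; Input: 500 cells/well; Incubation: 6 h compound treatment, 37 °C; Measured by: Steady-Glo luciferase luminescence; Dosing: one dose, 10 µM in 0.5% DMSO; Buffer or medium: F12 medium, 10% FBS; Benchmarks: positive tunicamycin 10 µg/mL, negative DMSO alone.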
# UPR XBP1 act: activators of adaptive XBP1 UPR arm, primary screen, cell-based, CHO-XBP1 luciferase reporter, luminescence, uHTS | IRE1-XBP1 UPR activation; percent of tunicamycin response, DMSO as zero | AID 463104, 2010 | 330,000 compounds, 0.33% hits | activation, % at 20 µM;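 active = versus positive control, 20 µM dose yields 30% or more activation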;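 also: 100% = tunicamycin at 10 µg/mL and 0% = DMSO only wells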
#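 Assay system: IRE1-XBP1 luciferase reporter CHO line. Input: 1000 cells/well. Buffer or medium: F12 with 10% serum. Doses: 20 µM, 1% DMSO. Times: overnight seeding at 37 °C, 6 h compound treatment at 37 °C. Technique: Steady-Glo luciferase glow luminescence, 10 min after reagent addition.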
# tim23-1 inh: growth inhibitors of tim23-1 mutant yeast, primary screen, luminescence, uHTS. S. cerevisiae tim23-1 growth, BacTiter-Glo luminescence, 24 h. inhibition, % at 20 µM. AID 463212, 2010. 330,000 compounds, 1.3% hits;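 active = growth inhibition of the mutant yeast at or above 50%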;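 also: temperature-sensitive mutant grown at 25 °C; plate controls were DMSO-treated mutant yeast for no effect and medium wells lacking yeast for full effect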
# tim10-1 conf: growth inhibitors of tim10-1 mutant yeast, confirmation, single concentration, luminescence, S. cerevisiae; shares compounds with tim10-1 inh; S. cerevisiae tim10-1 ts strain growth, BacTiter-Glo, 24 h; inhibition, % at 20 µM; 7,400 compounds, 56% hits; AID 463213, 2010;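 active = inhibition of yeast growth at or above a set limit in either of two repeat tests at 20 µM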;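 also: tim10-1 mutant grown at permissive 25 °C to find synthetic lethal compounds; 0% = DMSO yeast wells and 100% = medium wells without yeast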
# TIM10 conf: growth inhibitors of wild-type TIM10 yeast, confirmation, counter-screen for tim10-1 synthetic lethality project, single concentration, luminescence, S. cerevisiae | shares compounds with TIM10 inh | S. cerevisiae tim10 strain growth, BacTiter-Glo luminescence, 24 h | inhibition, % at 10 µM | 4,600 compounds, 63% hits | AID 463215, 2010;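 active = inhibition of yeast growth at or above a set limit in either of two replicates at 10 µM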;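 also: this counterscreen used the strain with wild-type TIM10; 0% = yeast with DMSO and 100% = medium wells lacking yeast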
# tim23-1 conf: tim23-1 mutant yeast growth inhibitors, confirmation, luminescence, single concentration; shares compounds with tim23-1 inh; S. cerevisiae tim23-1 growth, BacTiter-Glo luminescence, 24 h; inhibition, % at 20 µM; 4,400 compounds, 83% hits;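 active = inhibition above about 39% in either of two replicate wells at 20 µM, limit read from the data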;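 also: temperature-sensitive tim23-1 mutant grown at 25 °C; 0% = DMSO wells with yeast and 100% = medium wells without yeast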
# * = called active by the depositor; . = no result given. Compounds with a hit are over-represented: about 3.9% of the library has one in this group of screens.
SMILES,tim10-1 inh,TIM10 inh,CHOP UPR activ,UPR XBP1 act,tim23-1 inh,tim10-1 conf,TIM10 conf,tim23-1 conf
COc1ccc(NC(=O)CCS(=O)(=O)c2ccc3c(c2)CCN3C(C)=O)cc1,-9,-1,-1,-4,-5,.,.,.
Cc1ccc(-c2nc(N/N=C/c3ccncc3)c3ccccc3n2)cc1,74*,60*,-1,-1,76*,69*,60*,81*
Nc1nc(SCC(=O)Nc2ccc(OC(F)(F)F)cc2)[nH]c(=O)c1NC(=O)c1ccc(Br)o1,-14,-5,0,-2,-23,.,.,.
O=S(=O)(c1ccc2c(c1)OCCO2)N1CCN(Cc2ccc3c(c2)OCO3)CC1,47*,50*,-2,-1,60*,46*,51*,63*
CCN(CC)c1ccc(C(=O)OCC(=O)Nc2ccc3[nH]c(=O)[nH]c3c2)cc1,14,-2,-1,-2,17,.,.,.
O=C(NCCC(=O)N1CCN(c2ccccn2)CC1)c1ccc(Br)cc1,5,-3,-1,-1,14,.,.,.
COc1ccc(OC)c(S(=O)(=O)N2CCC(C(=O)NCc3ccc4c(c3)OCO4)CC2)c1,-12,-3,-1,-6,-3,.,.,.
Fc1cnc(N/N=C/c2ccc(-c3ccc(Br)cc3)o2)nc1N1CCOCC1,43*,33,6,0,51*,24,.,33
COc1ccc(S(=O)(=O)N2CCC3(CC2)OCCN3S(=O)(=O)c2ccc(OC)cc2)cc1,-6,12,3,-1,7,.,.,.
Cc1[nH]c2ccc(C(=O)N3CCN(c4ccccc4Cl)CC3)cc2c1C,57*,40*,-1,-4,51*,25,12,48*
COc1cc(Nc2ccccn2)cc(C(=O)Nc2cccc(C(F)(F)F)c2)c1,49*,29,-1,0,51*,36*,.,65*
CC1CCN(S(=O)(=O)c2ccc(NC(=O)c3cccs3)cc2)CC1,42*,42*,-1,-3,54*,50*,53*,59*
CCOC(=O)c1ccc(COC(=O)c2nonc2N)cc1,14,14,0,2,18,.,.,.
CCC1CCCCN1C(=O)COC(=O)c1cc(C)nc2ccccc12 (stereo not drawn),-10,10,1,-3,34,.,.,.
N/C(=N\OC(=O)c1cccs1)c1cccc(Br)c1,57*,90*,8,2,80*,59*,86*,51*
CCC(CC)NC(=O)c1cc(S(=O)(=O)N2CCCCC2)ccc1N1CCOCC1,0,-4,0,1,8,.,.,.
CS(=O)(=O)c1ccc2nc(NC(=O)c3cccs3)sc2c1,44*,31,-1,-7,60*,41*,.,54*
C/C(=N\NC(=S)NC1CCCCC1)c1cccs1,41*,58*,5,2,53*,24,36*,49*
CN(C)CCN(C)Cc1c2ccccc2c(CN(C)CCN(C)C)c2ccccc12,47*,32,3,0,58*,36*,.,56*
COc1ccccc1/C=C1\SC(=O)N(CCC(=O)N2CCCCC2CCO)C1=O (stereo not drawn),19,21,1,-2,26,.,.,.
Cc1c(C(=O)NCCCN2CCCCC2)oc2ccc3c(c12)C(O)CC1(CCCCC1)O3 (stereo not drawn),-8,-4,1,0,4,.,.,.
Cc1ccc(C(=O)NC(=S)NNC(=O)c2ccccc2[N+](=O)[O-])cc1,47*,47*,-3,-1,61*,42*,61*,49*
CC(=O)c1ccc(-n2nncc2C(C)(C)C)cc1,-2,-2,1,0,-1,.,.,.
COc1ccc(C(C[N+](=O)[O-])c2c(-c3ccccc3)cc3ccccn23)c(OC)c1 (stereo not drawn),70*,60*,31,8,73*,67*,67*,91*
O=C(CSc1ccc(Cl)cc1)N/N=C/c1ccc([N+](=O)[O-])o1,62*,33,6,-1,55*,37*,.,57*
SMILES,tim10-1 inh,TIM10 inh,CHOP UPR activ,UPR XBP1 act,tim23-1 inh,tim10-1 conf,TIM10 conf,tim23-1 conf
Cc1[nH]nc2c1C(c1ccc(-c3ccccc3C#N)o1)C(C#N)=C(N)O2 (stereo not drawn),56*,16,8,-2,86*,55*,.,68*
CN(C)c1cccc(C(=O)OCC(=O)N(C)c2ccccc2)c1,48*,30,1,0,52*,48*,.,50*
COc1cc(/C=C(/C#N)C(=O)NCc2ccccc2)cc(OC)c1OC,55*,34,2,5,63*,49*,.,61*
CN(C)CCN(C(=O)CCS(=O)(=O)c1ccccc1)c1nc2cc3c(cc2s1)OCO3,9,5,1,0,10,.,.,.
O=C(Nc1cc(Cl)ccc1-n1cncn1)c1ccc([N+](=O)[O-])o1,72*,48*,2,1,66*,58*,56*,50*
CC(Sc1nnc(N)s1)C(=O)Nc1ccc2c(c1)OCCO2 (stereo not drawn),3,-2,1,-3,10,.,.,.
O=C(NC(=S)Nc1cccc(Cl)c1Cl)C1CC1,43*,41*,2,3,51*,16,24,32
COc1ccc(N=Cc2nc(-c3ccccc3)oc2OC(C)=O)cc1,46*,48*,1,4,70*,47*,26,63*
CCc1ccccc1NCC(=O)Nc1ccc(Cl)c(C(F)(F)F)c1,68*,48*,0,0,52*,54*,12,57*
CCN1CCSc2ccc(C(=O)NCc3cccc(F)c3)cc21,34,0,0,-5,33,.,.,.
O=C(COc1ccccc1Cl)N1CCNC1=O,-25,-11,0,-3,-13,.,.,.
CCOC(=O)C1CCN(C2CC(=O)N(c3ccc(OCC)cc3)C2=O)CC1 (stereo not drawn),32,10,1,1,22,.,.,.
CCc1cc2c(SCC(=O)N3CCCC3=O)ncnc2s1,-2,1,1,1,13,.,.,.
Cc1ccc(CSc2nnc(CS(=O)Cc3ccc(Cl)cc3Cl)n2C)cc1 (stereo not drawn),47*,47*,2,-3,51*,37*,48*,44*
